Screens (PubChem)
Beta2AR agonist = human beta-2 adrenergic receptor agonism by FAP; AID 504454; actives 0.43% (n = 340,000); Am2.2-beta2AR cells, FAP receptor internalization, flow cytometry; P07550; response, % (no concentration beside the values);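 active = response above a set limit, near 3 SD of response in nonfluorescent compounds, cut at about 42% in these data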
Target sequence (P07550 whole entry, looked up): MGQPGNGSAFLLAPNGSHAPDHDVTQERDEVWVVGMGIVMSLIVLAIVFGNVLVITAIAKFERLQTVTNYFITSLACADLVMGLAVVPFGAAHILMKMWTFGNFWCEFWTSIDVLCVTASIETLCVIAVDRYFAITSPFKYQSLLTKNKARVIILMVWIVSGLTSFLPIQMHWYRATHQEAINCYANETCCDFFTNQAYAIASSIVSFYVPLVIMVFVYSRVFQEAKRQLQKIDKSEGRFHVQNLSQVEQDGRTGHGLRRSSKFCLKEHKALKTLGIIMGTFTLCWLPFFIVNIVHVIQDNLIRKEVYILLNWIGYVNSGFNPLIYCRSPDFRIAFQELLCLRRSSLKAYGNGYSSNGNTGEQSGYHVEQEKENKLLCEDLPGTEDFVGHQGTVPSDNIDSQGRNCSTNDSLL
T cell modulator = modulates CD8 T cell binding to vesicles | actives 0.068% (n = 330,000) | response (vesicle binding), % at 7 µM | 2C CD8+ T cell-vesicle binding, flow cytometry; hits give low values;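 active = response, share of CD8 T cells binding vesicles, and their 90th percentile fluorescence all below set limits, cut at about 80% in these data, passing the limit was not always enough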;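 note: values below 100% mean blocked vesicle binding to the CD8+ T cells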
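Benchmarks: naked versus QL9-loaded vesicles / Assay system: purified 2C TCR transgenic mouse naive CD8+ T cells / Technique: high-throughput flow cytometry with anti-B7-1 and anti-CD8 staining / Timing: Cell–vesicle co-incubation 1.5 h at 37 °C, staining 20 min on ice / Read-out: percent CD8+ FL2 mean versus row control / Probe or stimulus: QL9-loaded Drosophila micro-vesicles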
CHOP UPR activ = activators of apoptotic arm of unfolded protein response (CHOP). CHO-CHOP luciferase reporter, UPR activation, luminescence; percent of tunicamycin response over DMSO baseline. activation, % at 10 µM. actives 0.34% (n = 330,000). AID 449763;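 active = at 10 µM dose, activation of 40% or more, normalized to positive control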
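Test system: CHO CHOP reporter cells. Input: 500 CHO-CHOP cells per well. Medium: F12 with 10% FBS. Technique: luciferase luminescence. Measure: percent activation relative to tunicamycin control. Dosing: 10 µM compound, 0.5% DMSO. Timing: 16-18 h cell attachment, then 6 h compound exposure, 37 °C.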
UPR XBP1 act = activators of adaptive arm of unfolded protein response (XBP1); CHO-XBP1 luciferase reporter, IRE1-XBP1 UPR activation, luminescence; percent of tunicamycin response, DMSO as zero; actives 0.33% (n = 330,000); activation, % at 20 µM;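 active = versus positive control, 20 µM dose yields 30% or more activation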
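Material – CHO cell line with stable XBP1 luciferase reporter · Buffer or medium – F12 plus 10% FBS · Compound – single point, 20 µM final compound, 1% DMSO · Schedule – 16-18 h cell attachment at 37 °C, then 6 h compound exposure · Signal – Steady-Glo luminescence read · Benchmarks – high control tunicamycin 10 µg/mL final, low control DMSO vehicle only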
UPR CHOP confirm = apoptotic UPR (CHOP) activation, confirmed | shares compounds with CHOP UPR activ | CHO-CHOP cells, CHOP-luciferase reporter luminescence; percent of tunicamycin response, DMSO as zero | activation, % at 10 µM | actives 64% (n = 1,000) | AID 463112; in the data active = activation above about 33%
Hits are given with their value; - = inactive; . = not tested or not shown. A selection: hits, their analogues and other compounds. The true share with any hit is near 1%.

SMILES | Beta2AR agonist | T cell modulator | CHOP UPR activ | UPR XBP1 act | UPR CHOP confirm
O=C(OCCc1ccccc1)c1cc(O)c(O)c(O)c1 | - | - | 118 | - | -
C/C(=N\Nc1cc(-c2ccccc2)nc(-c2ccc(Br)cc2)n1)c1cccc(N)c1 | - | - | - | - | .
Cc1ccc(CN2CCN(/N=C/c3ccc(O)c(O)c3)CC2)cc1 | - | - | 147 | - | 106
O=C(COc1ccc(Cl)cc1[N+](=O)[O-])N1CCCCCC1 | - | 31 | - | - | .
Cc1ccc(NC(=O)c2ccc(Cl)c(N3C(=O)C=CC3=O)c2)cc1 | - | - | 87.6 | - | -
COc1ccccc1NC(=O)CSc1nc2sc(C)c(C)c2c(=O)n1C | - | - | - | - | .
COc1ccc(/C=C2\CN(Cc3ccccc3)C/C(=C\c3ccc(OC)c(O)c3)C2=O)cc1O | - | - | 51 | - | 43
O=C1C=C(Nc2ccc(F)cc2)c2ccccc2C1=O | - | - | 62.0 | - | -
O=C(Nc1nccs1)OCc1ccccc1 | - | - | - | - | .
CC1CCN(Cc2nc3c(c(=O)n(C)c(=O)n3C)n2CCCc2ccccc2)CC1 | - | - | - | - | .
O=C1CC(c2ccccc2)CC(O)=C1C=Nc1ccc(Cl)cc1 (stereo unspecified) | - | - | 43 | - | -
N=C(N=C(N)N)N1CCOCC1 | - | - | - | - | .
CCOc1ccc(Nc2cc(C)nc(-n3nc(C)cc3C)n2)cc1 | - | - | 105 | 87 | -
COc1ccc2sc(N(CCCN(C)C)C(=O)c3ccc(S(=O)(=O)N4CCc5ccccc5C4)cc3)nc2c1 | - | - | - | - | .
Oc1ccc(-c2nc(-c3ccc(O)c(O)c3)cs2)cc1 | - | - | 146 | - | 96
Cc1ccc(C(=O)Oc2ccc(Cl)c3cccnc23)cc1[N+](=O)[O-] | - | - | 81.2 | - | 65.1
CCCCN(C(=O)c1ccccc1OCc1ccc(F)cc1)c1c(N)n(CC(C)C)c(=O)[nH]c1=O | - | - | - | - | .
CCOc1cc(CNCCO)cc(Br)c1OCc1ccccc1Cl | - | - | - | - | .
O=C(Nc1nccs1)c1cccc(N2C(=O)c3cccc4c([N+](=O)[O-])ccc(c34)C2=O)c1 | - | - | 85 | - | 122
Cc1cc(C(=O)Cn2ncc(Cl)c(Cl)c2=O)c(C)n1CC(F)(F)F | 43.4 | - | 96.0 | - | 62.0
CCN(CC(=O)Nc1c(F)cccc1F)C(=O)c1ccc(N2C(=O)c3ccccc3C2=O)cc1 | - | - | - | - | .
CCN(C(=O)C1CCCN1S(=O)(=O)c1ccc2c(c1)n(C)c(=O)c(=O)n2C)c1ccccc1 (stereo unspecified) | - | 32 | - | - | .
Cc1ccc(-c2csc3nnc(SCc4csc(C)n4)n23)cc1 | - | - | - | - | .
O=C(O)CCCCCN=Cc1c(O)c2ccccc2oc1=O | - | - | - | - | .
COc1ccc(CC2=CC(=O)c3ccccc3C2=O)cc1 | 56.5 | - | 187.1 | - | 190.9
SMILES | Beta2AR agonist | T cell modulator | CHOP UPR activ | UPR XBP1 act | UPR CHOP confirm
COc1ccc(-c2cc(NCc3ccccn3)n3ncnc3n2)cc1 | - | - | - | - | .
COc1cc(Cl)c(NC2=CC(=O)C(=O)c3ccccc32)c(OC)c1 | - | - | 51.1 | - | -
COc1cccc(NC(=O)c2cc(-c3cccnc3)nc3c(Cl)cccc23)c1 | - | - | - | - | .
Cc1cccc(Cn2cc(/C=C/[N+](=O)[O-])c3ccccc32)c1 | - | - | 50.1 | 52.6 | 217.6
COC(=O)CSc1nc2ccc(NC(=O)c3ccccc3C(=O)N3CCOCC3)cc2s1 | - | - | - | - | .
CCOC(=O)c1nc2nc(C)cc(=O)n2[nH]1 | - | - | - | - | .
Cn1nnnc1Sc1ncnc2scc(-c3ccc([N+](=O)[O-])cc3)c12 | - | - | 93 | - | 105
CSc1nc(-c2ccc(C)cc2)nc(C(Cl)Cl)n1 | - | - | 52 | - | -
CCN(Cc1ccccc1)c1ccc(/C=N/N=C(N)N)cc1 | 63 | - | - | - | .
CCN(CC)C(=O)c1cc([N+](=O)[O-])cc2c1-c1ccc([N+](=O)[O-])cc1C2=C(C#N)C#N | - | - | 168.8 | - | -
COc1ccc(-c2nc(-c3ccccc3)nc(Cl)c2C#N)cc1 | - | - | 81 | 72 | 33
CC1(c2ccc(Cl)cc2)NC(=O)N(CC(=O)N2CCc3ccccc3C2)C1=O (stereo unspecified) | - | - | - | - | .
C#CCOCCOCCOCCNc1nc(N2CCN(C(=O)C(CCC(=O)O)n3cc(C(N)CC(C)C)nn3)CC2)nc(N2CCN(C(=O)C(Cc3cc4ccccc4[nH]3)n3cc(C(N)Cc4ccc(O)cc4)nn3)CC2)n1 (stereo unspecified) | - | - | - | - | .
